Test results reported in ChEMBL document CHEMBL1122695, “C1-Methylated 5-hydroxy-2-(dipropylamino)tetralins: central dopamine-receptor stimulating activity” (1984).
Calls of active or inactive are those of the source. The calls are words filed in the database; no cut-off is given here.

Assays:
Rattus norvegicus [1] = species: Rattus norvegicus; assay: Half maximal decrease of dopa accumulation in limbic portion of reserpinized rats; I =Inactive; format: functional, organism-based; details: Limbic system
How it was run: (§1)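 Reserpinized rats; Dopa accumulation measured after the decarboxylase inhibitor NSD 1015 (100 mg/kg), Dopa determined spectrophotometrically. Compounds in saline, given subcutaneously at four to six dose levels. A dose-response curve was built per compound and brain area (limbic, striatal). ED50 is the dose giving half-maximal decrease of Dopa, estimated graphically. SEM was below 15% of the mean at each point.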

Rattus norvegicus [2] = species: Rattus norvegicus; assay: Reduction in accumulated dopa is indicated with Motor activity value; format: functional
How it was run: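 Rats given reserpine (10 mg/kg ip) 6 h and α-methyl-p-tyrosine methyl ester (250 mg/kg ip) 1 h before testing. Compounds were then given sc in the neck, n = 4, at 1 or 10 mg/kg in saline; controls received saline. Photocell motility meters, one rat per cage, recorded activity for 60 min immediately after dosing, with gross behavior observed.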

Rattus norvegicus [3] = species: Rattus norvegicus; assay: Half maximal decrease of dopa accumulation in striatal brain portion of reserpinized rats; I =Inactive; format: functional, organism-based; how it was run: as §1
Rattus norvegicus [4] = species: Rattus norvegicus; assay: Half maximal decrease of dopa accumulation in limbic portion of reserpinized rats; format: functional; details: Limbic system; how it was run: as §1
Rattus norvegicus [5] = species: Rattus norvegicus; assay: Half maximal decrease of dopa accumulation in striatal brain portion of reserpinized rats; format: functional; how it was run: as §1

CCCN(CCC)[C@H]1CCc2c(O)cccc2C1(C)C was tested, and the ED50 (Rattus norvegicus [1]) was “inactive”, the Motor activity (Rattus norvegicus [2]) was “inactive” and the ED50 (Rattus norvegicus [3]) was “inactive”.

In the case of Br.CCCN(CCC)[C@H]1CCc2c(O)cccc2[C@@H]1C, the ED50 (Rattus norvegicus [4]) was 0.66 µmol/kg, the ED50 (Rattus norvegicus [5]) was 0.725 µmol/kg and the Motor activity (Rattus norvegicus [2]) was 406 Counts hr-1.

Br.CCCN(CCC)[C@H]1CCc2c(O)cccc2[C@H]1C was tested, and the ED50 (Rattus norvegicus [4]) was 0.67 µmol/kg, the ED50 (Rattus norvegicus [5]) was 0.8 µmol/kg and the Motor activity (Rattus norvegicus [2]) was 52 Counts hr-1.
